From ChEMBL document CHEMBL5316292 (J Med Chem, 2023)
Calls of active or inactive are those of the source. The rule behind the calls is not given here.

Assays:
LNCaP = assay: Antiproliferative activity against androgen-sensitive human LNCaP cells assessed as reduction in cell viability measured after 72 hrs by MTS assay; assay type: functional, cell-based
How it was run: (§1)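 MTS viability assay run in triplicate wells. Serial dilutions in DMSO were given, with DMSO as negative control and doxorubicin as positive control, and incubated 72 h. MTS reagent was added for 2 h and absorbance read at 490 nm. % cytotoxicity = (A_medium − A_treatment)/A_medium × 100. EC50 ± SD was taken from dose-response curves of at least three independent experiments.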

[1] = Antiproliferative activity against human Androgen-resistant 22Rv1 cells assessed as reduction in cell viability measured after 72 hrs by MTS assay; assay type: functional, cell-based; conditions: 22Rv1, 72 h; how it was run: as §1
[2] = Cytotoxicity against HFF cells assessed as reduction in cell viability measured after 72 hrs by MTS assay; assay type: toxicity, cell-based; conditions: human; how it was run: as §1
VCaP [3] = assay: Antiproliferative activity against AR-positive human VCaP cells assessed as reduction in cell viability measured after 72 hrs by MTS assay; assay type: functional, cell-based
How it was run: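 VCaP cells in 96-well plates, compound serially diluted in DMSO and run in triplicate wells for 72 h. MTS reagent added for 2 h, absorbance read at 490 nm. % cytotoxicity = (A_medium − A_treatment)/A_medium × 100. EC50 and SD taken from dose-response curves, at least three independent experiments.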

PC-3 [4] = assay: Antiproliferative activity against androgen-insensitive human PC-3 cells assessed as reduction in cell viability measured after 72 hrs by MTS assay; assay type: functional, cell-based; conditions: PC-3, 72 h; how it was run: as §1
[5] = Cytotoxicity against human WI-38 cells assessed as reduction in cell viability measured after 72 hrs by MTS assay; assay type: toxicity, cell-based; how it was run: as §1
DU-145 = assay: Antiproliferative activity against AR-negative human DU-145 cells assessed as reduction in cell viability measured after 72 hrs by MTS assay; conditions: DU-145, 72 h
[6] = biological target: T1, Bromodomain-containing protein 3 (Homo sapiens, UniProt Q15059); assay: Inhibition of BRD3-BD1 (unknown origin) by fluorescence polarization assay
How it was run: (§2)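 FP competition assay using the fluorescein-labeled PCC conjugate (4 nM) as tracer. Recombinant His-tagged BRD bromodomain (20–400 nM) in 50 mM HEPES pH 7.4, 150 mM NaCl, 0.5 mM TCEP, 0.05% Tween-20. DMSO-matched serial dilutions were added and the plate incubated. Read at ex 485/em 535 nm, with G-factor zeroed on tracer alone. Triplicate data were curve-fitted, error SEM.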
Target sequence in this assay (Q15059 whole entry): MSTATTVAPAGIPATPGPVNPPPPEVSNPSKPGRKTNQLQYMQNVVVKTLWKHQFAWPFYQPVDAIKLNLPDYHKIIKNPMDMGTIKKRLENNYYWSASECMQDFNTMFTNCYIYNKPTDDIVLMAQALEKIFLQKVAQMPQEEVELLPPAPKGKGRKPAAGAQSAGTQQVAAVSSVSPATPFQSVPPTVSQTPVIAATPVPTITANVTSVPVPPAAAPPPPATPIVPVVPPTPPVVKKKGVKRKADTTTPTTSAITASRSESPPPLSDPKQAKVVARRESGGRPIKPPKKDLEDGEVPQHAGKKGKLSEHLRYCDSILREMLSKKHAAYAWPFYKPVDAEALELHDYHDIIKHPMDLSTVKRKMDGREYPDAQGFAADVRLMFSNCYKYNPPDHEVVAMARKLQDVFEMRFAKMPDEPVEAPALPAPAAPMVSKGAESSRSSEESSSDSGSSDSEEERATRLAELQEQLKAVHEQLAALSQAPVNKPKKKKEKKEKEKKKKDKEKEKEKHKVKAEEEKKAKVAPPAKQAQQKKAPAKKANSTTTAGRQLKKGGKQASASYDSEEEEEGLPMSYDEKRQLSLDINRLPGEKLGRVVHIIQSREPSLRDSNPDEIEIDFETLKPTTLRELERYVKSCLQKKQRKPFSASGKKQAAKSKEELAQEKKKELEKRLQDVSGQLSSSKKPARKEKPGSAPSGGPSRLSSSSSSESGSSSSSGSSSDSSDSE

[7] = biological target: T1, Bromodomain-containing protein 3; assay: Inhibition of BRD3-BD2 (unknown origin) by fluorescence polarization assay; how it was run: as §2
Target sequence in this assay (Q15059 whole entry): as above

[8] = biological target: T2, Bromodomain-containing protein 4 (Homo sapiens, UniProt O60885); assay: Inhibition of BRD4-BD1 (unknown origin) by fluorescence polarization assay; how it was run: as §2
[9] = biological target: T2, Bromodomain-containing protein 4; assay: Inhibition of BRD4-BD2 (unknown origin) by fluorescence polarization assay; how it was run: as §2
VCaP [10] = assay: Downregulation of BRD2 mRNA levels in human VCaP cells at 25 to 2500 nM incubated for 24 hrs by qRT-PCR analysis; assay type: functional, cell-based; conditions: dose 25-2500 nM
How it was run: (§3)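 VCaP cells grown to 50% confluence, then treated with compound or DMSO (Methods state 16 h, legend states 24 h). Total RNA isolated, cDNA made from 1 µg RNA, SYBR Green qPCR run in triplicate. Expression by ΔΔCt, normalised to GAPDH. Three independent experiments, SEM.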

VCaP [11] = assay: Downregulation of BRD3 mRNA levels in human VCaP cells at 25 to 2500 nM incubated for 24 hrs by qRT-PCR analysis; assay type: functional, cell-based; conditions: dose 25-2500 nM; how it was run: as §3
VCaP [12] = assay: Downregulation of BRD4 mRNA levels in human VCaP cells at 25 to 2500 nM incubated for 24 hrs by qRT-PCR analysis; assay type: functional, cell-based; conditions: dose 25-2500 nM; how it was run: as §3
VCaP [13] = assay: Downregulation of TMPRSS2 gene levels in human VCaP cells incubated for 24 hrs by qRT-PCR analysis; assay type: functional, cell-based; conditions: dose 25-2500 nM; how it was run: as §3
VCaP [14] = assay: Downregulation of ERG gene levels in human VCaP cells incubated for 24 hrs by qRT-PCR analysis; assay type: functional, cell-based; conditions: dose 25-2500 nM; how it was run: as §3
VCaP [15] = assay: Downregulation of PSA […] expression in human VCaP cells incubated for 24 hrs by qRT-PCR analysis; assay type: functional, cell-based; conditions: dose 25-2500 nM; how it was run: as §3
VCaP [16] = assay: Downregulation of AR […] expression in human VCaP cells at 25 to 2500 nM incubated for 24 hrs by qRT-PCR analysis; assay type: functional, cell-based; conditions: dose 25-2500 nM; how it was run: as §3
[17] = biological target: T1, Bromodomain-containing protein 3; assay: Induction of BRD3 degradation in human PC-3 cells incubated for 16 hrs by immunoblotting analysis; assay type: cell-based
How it was run: (§4)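 MDA-MB-231 or PC-3 cells at 50% confluence in DMEM/10% FBS/pen-strep, treated 16 h with doses falling tenfold from 10 µM to 1 nM. RIPA lysates immunoblotted for BRD2, BRD3 and BRD4 with GAPDH as control. DC50 derived from band densitometry. SEM, n = 2.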
Target sequence in this assay (Q15059 2-726 limits assumed): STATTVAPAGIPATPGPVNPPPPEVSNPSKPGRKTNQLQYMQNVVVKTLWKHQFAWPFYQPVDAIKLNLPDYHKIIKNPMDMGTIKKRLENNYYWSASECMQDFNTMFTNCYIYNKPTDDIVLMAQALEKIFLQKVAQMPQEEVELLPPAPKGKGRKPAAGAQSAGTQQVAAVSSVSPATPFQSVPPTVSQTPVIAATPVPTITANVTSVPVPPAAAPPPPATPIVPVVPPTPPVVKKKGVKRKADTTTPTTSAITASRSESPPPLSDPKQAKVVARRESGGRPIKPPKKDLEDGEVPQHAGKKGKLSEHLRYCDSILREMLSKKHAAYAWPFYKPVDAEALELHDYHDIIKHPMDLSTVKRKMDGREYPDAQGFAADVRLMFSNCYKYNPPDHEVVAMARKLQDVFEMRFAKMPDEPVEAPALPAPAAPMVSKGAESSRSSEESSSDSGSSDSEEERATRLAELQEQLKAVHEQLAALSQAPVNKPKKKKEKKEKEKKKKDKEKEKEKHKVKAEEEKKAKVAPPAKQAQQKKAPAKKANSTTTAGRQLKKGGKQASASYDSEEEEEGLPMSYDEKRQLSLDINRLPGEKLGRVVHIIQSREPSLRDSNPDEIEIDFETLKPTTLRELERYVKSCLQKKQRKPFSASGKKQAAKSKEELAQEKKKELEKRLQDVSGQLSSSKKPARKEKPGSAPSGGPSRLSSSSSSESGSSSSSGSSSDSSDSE

[18] = biological target: T2, Bromodomain-containing protein 4; assay: Induction of BRD4 degradation in human PC-3 cells incubated for 16 hrs by immunoblotting analysis; assay type: cell-based; how it was run: as §4
[19] = biological target: Bromodomain-containing protein 2 (Homo sapiens, UniProt P25440); assay: Induction of BRD2 degradation in human MDA-MB-231 cells assessed as decrease in BET half life at 50 ug/ml incubated for 8 hrs by immunoblotting analysis; assay type: cell-based; conditions: dose 50.0 µg/ml
Bromodomain-containing protein 2, sequence (P25440 whole entry, looked up): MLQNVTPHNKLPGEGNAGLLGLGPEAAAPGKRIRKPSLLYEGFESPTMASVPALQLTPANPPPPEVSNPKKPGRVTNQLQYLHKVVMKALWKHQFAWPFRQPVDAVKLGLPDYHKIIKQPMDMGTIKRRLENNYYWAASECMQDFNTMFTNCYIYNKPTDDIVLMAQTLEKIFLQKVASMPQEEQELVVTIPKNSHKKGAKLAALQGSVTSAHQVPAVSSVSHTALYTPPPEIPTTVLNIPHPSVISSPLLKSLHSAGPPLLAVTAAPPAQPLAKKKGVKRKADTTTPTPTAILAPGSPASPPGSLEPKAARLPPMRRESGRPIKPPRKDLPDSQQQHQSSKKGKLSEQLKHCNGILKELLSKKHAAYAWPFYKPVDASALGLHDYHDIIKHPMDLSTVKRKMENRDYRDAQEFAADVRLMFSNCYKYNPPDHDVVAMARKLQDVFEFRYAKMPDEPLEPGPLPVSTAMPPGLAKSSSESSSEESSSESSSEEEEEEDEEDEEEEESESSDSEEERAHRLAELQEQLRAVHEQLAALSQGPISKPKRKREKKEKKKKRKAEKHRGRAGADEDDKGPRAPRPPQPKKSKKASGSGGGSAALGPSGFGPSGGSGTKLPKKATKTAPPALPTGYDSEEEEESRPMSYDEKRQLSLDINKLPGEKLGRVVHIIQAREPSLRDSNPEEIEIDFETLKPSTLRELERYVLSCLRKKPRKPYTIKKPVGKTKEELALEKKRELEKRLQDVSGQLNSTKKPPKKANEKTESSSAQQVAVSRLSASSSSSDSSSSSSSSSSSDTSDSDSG
How it was run: (§5)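 MDA-MB-231 time-course. Cells given 50 µg/mL cycloheximide plus DMSO, or 50 µg/mL cycloheximide plus 10 µM compound. RIPA lysates immunoblotted for BRD2, BRD3 and BRD4 with GAPDH as control.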

[20] = biological target: T1, Bromodomain-containing protein 3; assay: Induction of BRD3 degradation in human MDA-MB-231 cells assessed as decrease in BET half life at 50 ug/ml incubated for 8 hrs by immunoblotting analysis; assay type: cell-based; conditions: dose 50.0 µg/ml; how it was run: as §5
Target sequence in this assay (Q15059 2-726 limits assumed): as the sequence (Q15059 2-726 limits assumed) above

[21] = biological target: T2, Bromodomain-containing protein 4; assay: Induction of BRD4 degradation in human MDA-MB-231 cells assessed as decrease in BET half life at 50 ug/ml incubated for 8 hrs by immunoblotting analysis; assay type: cell-based; conditions: dose 50.0 µg/ml; how it was run: as §5
PC-3 [22] = assay: Cytotoxicity against human PC-3 cells assessed as reduction in cell viability measured after 5 days by Cell-Titer glo assay; assay type: functional, cell-based; conditions: PC-3, 120 h

Row | SMILES | EC50 (LNCaP) [µM] | EC50 [1] [µM] | EC50 at 72 h [2] [µM] | EC50 (PC-3 [4]) [µM] | EC50 (DU-145) [µM] | IC50 [6] [µM] | IC50 [7] [µM] | IC50 [8] [µM] | IC50 [9] [µM] | other results
1 | C[C@H]1C[C@H]([C@](C)(O)[C@]2(O)CC[C@@]3(O)[C@@H]4C[C@H]5O[C@]56CC=CC(=O)[C@]6(C)[C@H]4CC[C@]23C)OC(=O)[C@@H]1C | 0.29 | 0.21 | > 2 | – | – | – | – | – | – | –
2 | COc1cccc2c1C(=O)c1c(O)c3c(c(O)c1C2=O)C[C@@](O)(C(=O)CO)C[C@@H]3O[C@H]1C[C@H](N)[C@H](O)[C@H](C)O1 [DOXORUBICIN] | 0.11 | 0.02 | 0.15 | 0.34 | 0.04 | – | – | – | – | EC50 (VCaP [3]): 0.67 µM; EC50 at 72 h [5]: 0.8 µM
3 | CC(=O)OC[C@]12CC[C@H]3[C@@H](C[C@H]4O[C@]45CC=CC(=O)[C@]35C)[C@]1(O)CC[C@@]2(O)[C@@](C)(O)[C@H]1C[C@@H](C)[C@@H](C)C(=O)O1 | 1.06 | 1.49 | > 2 | 0.844 | > 2 | > 20 | > 20 | > 20 | > 20 | –
4 | CC(=O)OC[C@]12CC[C@H]3[C@@H](C[C@H]4O[C@]45CC=CC(=O)[C@]35C)[C@]1(O)[C@@H](OC(C)=O)C[C@@]2(O)[C@@](C)(O)[C@H]1CC(C)=C(C)C(=O)O1 | 1.2 | – | – | 0.18 | – | 0.21 | 6 | 0.0476 | 14.8 | EC50 at 72 h [5]: > 5 µM
5 | CC1=C(C)C(=O)O[C@@H]([C@](C)(O)[C@]2(O)CC[C@@]3(O)[C@@H]4C[C@H]5O[C@]56CC=CC(=O)[C@]6(C)[C@H]4CC[C@]23C)C1 [WITHANOLIDE E] | 0.06 | 0.07 | > 10 | – | – | 2.95 | 0.72 | 0.556 | 1.52 | –
6 | Cc1sc2c(c1C)C(c1ccc(Cl)cc1)=N[C@@H](CC(=O)OC(C)(C)C)c1nnc(C)n1-2 | 0.162 | 0.231 | > 2 | > 2 | > 2 | – | – | – | – | EC50 (VCaP [3]): 0.16 µM; Activity (VCaP [10]): inactive; Activity (VCaP [11]): inactive; Activity (VCaP [12]): inactive; Activity (VCaP [13]): Active; Activity (VCaP [14]): Active; Activity (VCaP [15]): Dose-Dependent Effect; Activity (VCaP [16]): inactive
7 | CC(=O)OC[C@]12CC[C@H]3[C@@H](CC=C4C=CCC(=O)[C@@]43C)[C@]1(O)CC[C@@]2(O)[C@@](C)(O)[C@H]1CC(C)=C(C)C(=O)O1 | 1.1 | – | > 3 | 3.1 | – | 0.262 | 0.131 | 0.909 | 0.294 | –
8 | CC1=C(CO)C(=O)O[C@@H]([C@@H](C)[C@H]2CC[C@H]3[C@@H]4C[C@H]5O[C@]56[C@@H](O)C=CC(=O)[C@]6(C)[C@H]4CC[C@]23C)C1 [WITHAFERIN A] | 0.87 | – | > 6.8 | 0.41 | – | > 20 | > 20 | > 20 | > 20 | –
9 | CC(=O)OC[C@]12CC[C@H]3[C@@H](C[C@H]4O[C@]45CCCC(=O)[C@]35C)[C@]1(O)CC[C@@]2(O)[C@@](C)(O)[C@H]1C[C@@H](C)[C@@H](C)C(=O)O1 | > 2 | > 2 | > 2 | > 2 | > 2 | > 20 | > 20 | 3.87 | 1.83 | –
10 | CC(=O)OC[C@]12CC[C@H]3[C@@H](C[C@H]4O[C@]45CC=CC(=O)[C@]35C)[C@]1(O)CC[C@@]2(O)[C@@](C)(O)[C@H]1C[C@]2(C)O[C@]2(C)C(=O)O1 | 0.412 | 0.177 | > 2 | 0.425 | 1.47 | 2.36 | 0.755 | 1.93 | 5.63 | –
11 | CC1=C(CO)C[C@H]([C@](C)(O)[C@]2(O)CC[C@@]3(O)[C@@H]4C[C@H]5O[C@]56CC=CC(=O)[C@]6(C)[C@H]4CC[C@]23C)OC1=O | 2.78 | – | – | 2.9 | > 5 | 0.736 | > 20 | 0.281 | > 20 | EC50 (VCaP [3]): 1.11 µM; EC50 at 72 h [5]: > 5 µM
12 | CC(=O)OC[C@]12CC[C@H]3[C@@H](C[C@H]4O[C@]45CCCC(=O)[C@]35C)[C@]1(O)CC[C@@]2(O)[C@@](C)(O)[C@H]1CC(C)=C(C)C(=O)O1 | – | – | – | 1.1 | – | 0.235 | 10.6 | 0.06 | 9.14 | EC50 (VCaP [3]): > 2 µM; Activity [17]: inactive; Activity [18]: inactive
13 | CC(=O)OC[C@]12CC[C@H]3[C@@H](C[C@@H]4O[C@@]45CC=CC(=O)[C@]35C)[C@]1(O)CC[C@@]2(O)[C@@](C)(O)[C@H]1CC(C)=C(C)C(=O)O1 | 0.32 | – | > 12 | 1.2 | – | 0.0897 | 4.26 | 0.0312 | 10.8 | –
14 | C[C@@H]1C[C@@H]([C@H](O)CC2CC(=O)NC(=O)C2)C(=O)[C@@H](C)C1 | – | – | – | – | – | – | – | – | – | Activity [19]: inactive; Activity [20]: inactive; Activity [21]: inactive
15 | CC(=O)OC[C@]12CC[C@H]3[C@@H](C[C@H]4O[C@]45CC=CC(=O)[C@]35C)[C@]1(O)CC[C@@]2(O)[C@@](C)(O)[C@H]1C[C@H](C)[C@H](C)C(=O)O1 | 1.05 | 1.13 | > 2 | 0.899 | > 2 | > 20 | > 20 | > 20 | > 20 | –
16 | CC(=O)OC[C@]12CC[C@H]3[C@@H](CC=C4CC=CC(=O)[C@@]43C)[C@]1(O)CC[C@@]2(O)[C@@](C)(O)[C@H]1CC(C)=C(C)C(=O)O1 | 0.13 | 0.07 | > 3 | 0.13 | – | 0.018 | 15.8 | 0.0193 | 3.92 | –
17 | Cc1sc2c(c1C)C(c1ccc(Cl)cc1)=N[C@@H](CC(=O)NCCCCNC(=O)COc1cccc3c1C(=O)N(C1CCC(=O)NC1=O)C3=O)c1nnc(C)n1-2 (stereo partly drawn) | – | – | – | – | – | – | – | – | – | EC50 (PC-3 [22]): 0.05 µM
